Reference: ChEMBL document CHEMBL3098047, “Design, synthesis and structure-activity relationships of substituted oxazole-benzamide antibacterial inhibitors of FtsZ” (Bioorg Med Chem Lett, 2014)
In brackets after ≈: the same amount, converted by molar mass.

Key:
[1] = test system: Staphylococcus aureus; experiment: Antibacterial activity against Staphylococcus aureus ATCC 29213 by broth microdilution method; assay type: functional
In short: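 Broth microdilution MIC per CLSI guidelines against S. aureus ATCC 29213; MIC in µg/mL.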

[2] = test system: Staphylococcus aureus; experiment: Antibacterial activity against Staphylococcus aureus harboring FtsZ G196A mutant by broth microdilution method; assay type: functional
In short: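 S. aureus ATCC 29213 derivative with G196A substitution in FtsZ; MIC by broth microdilution following CLSI guidelines; reported in µg/mL.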

[3] = target: T1, Cell division protein FtsZ (Staphylococcus aureus) (UniProt P0A031); experiment: Inhibition of Staphylococcus aureus ATCC 29213 FtsZ-mediated cell division phenotype
T1 sequence (whole entry): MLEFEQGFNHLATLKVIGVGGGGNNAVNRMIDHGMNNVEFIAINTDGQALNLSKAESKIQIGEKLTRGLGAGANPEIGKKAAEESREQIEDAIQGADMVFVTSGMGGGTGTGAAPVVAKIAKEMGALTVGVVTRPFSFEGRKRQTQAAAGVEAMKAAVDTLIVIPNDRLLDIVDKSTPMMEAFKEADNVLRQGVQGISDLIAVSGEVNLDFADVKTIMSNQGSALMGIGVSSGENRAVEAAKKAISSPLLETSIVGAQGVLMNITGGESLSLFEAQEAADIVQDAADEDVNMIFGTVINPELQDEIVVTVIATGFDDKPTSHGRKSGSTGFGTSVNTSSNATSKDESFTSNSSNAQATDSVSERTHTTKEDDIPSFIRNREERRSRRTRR
In short: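 S. aureus ATCC 29213 cell division inhibition assay run alongside MIC testing; value is the lowest concentration at which an inhibition of cell division phenotype was seen (µg/mL).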

SMILES | MIC [1] | MIC [2] | MIC [3]
NC(=O)c1c(F)ccc(OCc2nc(-c3ccc(Cl)cc3)c(CCCO)o2)c1F | 2 µg/mL (≈ 4.73 µM) | > 64 µg/mL | 2 µg/mL (≈ 4.73 µM)
NC(=O)c1c(F)ccc(OCc2nc(-c3ccccc3)co2)c1F | 16 µg/mL (≈ 48.4 µM) | > 64 µg/mL | 16 µg/mL (≈ 48.4 µM)
NC(=O)c1c(F)ccc(OCc2nc(-c3ccc(Cl)cc3)c(CO)o2)c1F | 8 µg/mL (≈ 20.3 µM) | > 64 µg/mL | 8 µg/mL (≈ 20.3 µM)
COc1ccc(-c2nc(COc3ccc(F)c(C(N)=O)c3F)oc2-c2cncs2)cc1 | 2 µg/mL (≈ 4.51 µM) |  | 2 µg/mL (≈ 4.51 µM)
NC(=O)c1c(F)ccc(OC(CCO)c2nc(-c3ccc(C(F)(F)F)cc3)c(Br)o2)c1F (racemic) | 0.5 µg/mL (≈ 0.959 µM) |  | 0.5 µg/mL (≈ 0.959 µM)
NC(=O)c1c(F)ccc(OCc2nc(-c3ccc(Cl)cc3)c([N+](=O)[O-])o2)c1F | > 64 µg/mL | > 64 µg/mL | > 64 µg/mL
CN(C)CCC(Oc1ccc(F)c(C(N)=O)c1F)c1nc(-c2ccc(C(F)(F)F)cc2)c(Br)o1 (racemic) | 8 µg/mL (≈ 14.6 µM) |  | 16 µg/mL (≈ 29.2 µM)
NC(=O)c1c(F)ccc(OCc2nc(-c3ccc(Cl)cc3)co2)c1F | 4 µg/mL (≈ 11 µM) | > 64 µg/mL | 4 µg/mL (≈ 11 µM)
NC(=O)c1c(F)ccc(O[C@@H](CO)c2nc(-c3ccc(C(F)(F)F)cc3)c(Br)o2)c1F | 16 µg/mL (≈ 31.5 µM) | 64 µg/mL (≈ 126 µM) | 16 µg/mL (≈ 31.5 µM)
C=CCc1oc(COc2ccc(F)c(C(N)=O)c2F)nc1-c1ccc(Cl)cc1 | 0.06 µg/mL (≈ 0.148 µM) | > 64 µg/mL | 0.06 µg/mL (≈ 0.148 µM)
COc1oc(COc2ccc(F)c(C(N)=O)c2F)nc1-c1ccc(Cl)cc1 | 0.5 µg/mL (≈ 1.27 µM) |  | 0.5 µg/mL (≈ 1.27 µM)
COc1ccc(-c2nc(COc3ccc(F)c(C(N)=O)c3F)oc2-c2ccccc2)cc1 | 0.12 µg/mL (≈ 0.275 µM) | > 64 µg/mL | 0.12 µg/mL (≈ 0.275 µM)
CCOc1oc(COc2ccc(F)c(C(N)=O)c2F)nc1-c1ccc(Cl)cc1 | 0.06 µg/mL (≈ 0.147 µM) | > 64 µg/mL | 0.03 µg/mL (≈ 0.0734 µM)
NC(=O)c1c(F)ccc(OCc2nc(-c3ccc(OC(F)(F)F)cc3)c(C(F)(F)F)o2)c1F | 0.5 µg/mL (≈ 1.04 µM) | > 64 µg/mL | 0.5 µg/mL (≈ 1.04 µM)
NC(=O)c1c(F)ccc(OCc2nc(-c3ccc(Cl)cc3)c(Br)o2)c1F | 0.06 µg/mL (≈ 0.135 µM) | 2 µg/mL (≈ 4.51 µM) | 0.03 µg/mL (≈ 0.0676 µM)
CC(C)(Oc1ccc(F)c(C(N)=O)c1F)c1nc(-c2ccc(Cl)cc2)c(Br)o1 | > 64 µg/mL |  | 
NC(=O)c1c(F)ccc(OC(CO)c2nc(-c3ccc(Cl)cc3)c(Br)o2)c1F (racemic) | 0.25 µg/mL (≈ 0.528 µM) |  | 0.25 µg/mL (≈ 0.528 µM)
NC(=O)c1c(F)ccc(OCc2nc(-c3ccc(O)cc3)co2)c1F | 8 µg/mL (≈ 23.1 µM) | > 64 µg/mL | 8 µg/mL (≈ 23.1 µM)
NC(=O)c1c(F)ccc(O[C@H](CO)c2nc(-c3ccc(C(F)(F)F)cc3)c(Br)o2)c1F | 0.12 µg/mL (≈ 0.237 µM) | 4 µg/mL (≈ 7.89 µM) | 0.25 µg/mL (≈ 0.493 µM)
NC(=O)c1c(F)ccc(OCc2nc(-c3ccc(OC(F)(F)F)cc3)c(I)o2)c1F | 0.06 µg/mL (≈ 0.111 µM) | > 64 µg/mL | 0.06 µg/mL (≈ 0.111 µM)
NC(=O)c1c(F)ccc(OC(c2cccnc2)c2nc(-c3ccc(Cl)cc3)c(Br)o2)c1F (racemic) | 4 µg/mL (≈ 7.68 µM) |  | 4 µg/mL (≈ 7.68 µM)
N#Cc1oc(COc2ccc(F)c(C(N)=O)c2F)nc1-c1ccc(C(F)(F)F)cc1 | 2 µg/mL (≈ 4.72 µM) | > 64 µg/mL | 4 µg/mL (≈ 9.45 µM)
NC(=O)c1c(F)ccc(OCc2nc(-c3ccc(OC(F)(F)F)cc3)c(Br)o2)c1F | 0.06 µg/mL (≈ 0.122 µM) | 2 µg/mL (≈ 4.06 µM) | 0.03 µg/mL (≈ 0.0608 µM)
Cc1nnc(CC(Oc2ccc(F)c(C(N)=O)c2F)c2nc(-c3ccc(C(F)(F)F)cc3)c(Br)o2)o1 (racemic) | 8 µg/mL (≈ 14 µM) |  | 16 µg/mL (≈ 27.9 µM)
COc1ccc(-c2nc(COc3ccc(F)c(C(N)=O)c3F)oc2C2CC2)cc1 | 0.12 µg/mL (≈ 0.3 µM) | > 64 µg/mL | 0.12 µg/mL (≈ 0.3 µM)
NC(=O)c1c(F)ccc(OCc2nc(-c3ccc(Cl)cc3)c(N)o2)c1F | > 64 µg/mL | > 64 µg/mL | > 64 µg/mL
NC(=O)c1c(F)ccc(OCc2nc(-c3ccc(OC(F)(F)F)cc3)c(Cl)o2)c1F | 0.12 µg/mL (≈ 0.267 µM) | 8 µg/mL (≈ 17.8 µM) | 0.12 µg/mL (≈ 0.267 µM)
CCC(Oc1ccc(F)c(C(N)=O)c1F)c1nc(-c2ccc(Cl)cc2)c(Br)o1 (racemic) | 2 µg/mL (≈ 4.24 µM) |  | 1 µg/mL (≈ 2.12 µM)
